Experimental data: ChEMBL document CHEMBL1212840, “Lysine N(epsilon)-trimethylation, a tool for improving the selectivity of antimicrobial peptides” (J Med Chem, 2010)
Square brackets hold non-standard residues; d marks the D form. Peptide text beside a SMILES is read from it. Lys(Me3) = C[N+](C)(C)CCCC[C@H](N)C(=O)O

What was measured:
[1] = Selectivity index, ratio of HC50 for sheep erythrocyte to MIC50 for Acinetobacter baumannii ATCC 19606 ATCC 19606; format: functional
[2] = Selectivity index, ratio of HC50 for sheep erythrocyte to MIC50 for Staphylococcus aureus CECT 240; format: functional
Leishmania donovani [3] = test: Antileishmanial activity against Leishmania donovani MHOM/SD/001S-2D promastigotes after 4 hrs by MTT assay
Leishmania donovani [4] = test: Antileishmanial activity against Leishmania donovani MHOM/SD/001S-2D promastigotes after 72 hrs by MTT assay; format: functional, organism-based
Method in brief: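 L. donovani promastigotes (strain MHOM/SD/00/1S-2D) are harvested at late exponential phase and washed in Hank's + 20 mM D-glucose, pH 7.2. They are treated with peptide at 2 × 10^7 parasites/mL for 4 h at 26 °C. A 20 μL aliquot then goes into complete medium for 72 h at 26 °C to let survivors proliferate. LC50 is 50% inhibition of proliferation. Triplicates, repeated at least twice.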

Staphylococcus aureus = test: Antimicrobial activity against Staphylococcus aureus CECT 240 by turbidimetry; format: functional
[5] = Toxicity in sheep erythrocyte assessed as hemolysis; format: cell-based, Ovis aries; conditions: sheep erythrocytes
Method in brief: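 Washed sheep erythrocytes at 2 107 cells/mL in Hank's medium were exposed to peptide for 4 h at 37 °C, then spun (5 min, 4 °C). Hemoglobin in the supernatant was read at 550 nm. HC50 is the peptide concentration releasing 50% of the hemoglobin freed by 0.1% Triton X-100.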

Acinetobacter baumannii = test: Antimicrobial activity against Acinetobacter baumannii ATCC 19606 ATCC 19606 by turbidimetry; format: functional
[6] = Selectivity index, ratio of IC50 for sheep erythrocyte to LC50 for Leishmania donovani MHOM/SD/001S-2D promastigotes
Method in brief: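 SI = HC50/LC50. For HC50, washed sheep erythrocytes at 2 × 10^7 cells/mL in Hank's are exposed to peptide for 4 h at 37 °C. Hemoglobin in the supernatant is read at 550 nm; 0.1% Triton X-100 gives full lysis, and HC50 is 50% release.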

[7] = Selectivity index, ratio of IC50 for sheep erythrocyte to LC50 for Leishmania pifanoi MHOM/VE/60/LTrod amastigotes
Method in brief: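 SI = HC50/LC50. HC50 comes from sheep erythrocytes (2 × 10^7 cells/mL in Hank's, 4 h, 37 °C, hemoglobin at 550 nm, 0.1% Triton X-100 as full lysis). For LC50, L. pifanoi axenic amastigotes at 2 × 10^7/mL in Hank's + 20 mM glucose get peptide for 4 h at 32 °C. An aliquot is then regrown in complete medium for 96 h at 32 °C.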

Leishmania pifanoi [8] = test: Antileishmanial activity against Leishmania pifonoi MHOM/VE/60/LTrod promastigotes after 72 hrs by MTT assay; format: functional, organism-based
Leishmania pifanoi [9] = test: Antileishmanial activity against Leishmania pifonoi MHOM/VE/60/LTrod amastigotes after 4 hrs by MTT assay

CC[C@H](C)[C@H](NC(=O)[C@H](CCCC[N+](C)(C)C)NC(=O)[C@H](CCCC[N+](C)(C)C)NC(=O)[C@H](Cc1ccccc1)NC(=O)[C@H](CC(C)C)NC(=O)[C@H](CCCCN)NC(=O)[C@H](Cc1c[nH]c2ccccc12)NC(=O)[C@@H](N)CCCCN)C(=O)NCC(=O)N[C@@H](C)C(=O)N[C@H](C(=O)N[C@@H](CC(C)C)C(=O)N[C@@H](CCCCN)C(=O)N[C@H](C(=O)N[C@@H](CC(C)C)C(N)=O)C(C)C)C(C)C.[Cl-].[Cl-] (H-KWKLF[Lys(Me3)][Lys(Me3)]IGAVLKVL-NH2)
Selectivity Index [1]: 51.5 | Selectivity Index [2]: 12.5 | IC50 (Leishmania donovani [3]): 6.1 µM | LC50 (Leishmania donovani [4]): 5.3 µM | MIC50 (Staphylococcus aureus): 10.7 µM | HC50 [5]: 134 µM | MIC50 (Acinetobacter baumannii): 2.6 µM | Selectivity Index [6]: 25.3 | Selectivity Index [7]: 4.9 | LC50 (Leishmania pifanoi [8]): 27 µM | IC50 (Leishmania pifanoi [9]): 9.2 µM

CC[C@H](C)[C@H](NC(=O)[C@H](CCCCN)NC(=O)[C@H](CCCC[N+](C)(C)C)NC(=O)[C@H](Cc1ccccc1)NC(=O)[C@H](CC(C)C)NC(=O)[C@H](CCCCN)NC(=O)[C@H](Cc1c[nH]c2ccccc12)NC(=O)[C@@H](N)CCCCN)C(=O)NCC(=O)N[C@@H](C)C(=O)N[C@H](C(=O)N[C@@H](CC(C)C)C(=O)N[C@@H](CCCCN)C(=O)N[C@H](C(=O)N[C@@H](CC(C)C)C(N)=O)C(C)C)C(C)C.[Cl-] (H-KWKLF[Lys(Me3)]KIGAVLKVL-NH2)
Selectivity Index [1]: 112.2 | Selectivity Index [2]: 34.3 | IC50 (Leishmania donovani [3]): 3.7 µM | LC50 (Leishmania donovani [4]): 1.7 µM | MIC50 (Staphylococcus aureus): 4.6 µM | HC50 [5]: 158 µM | MIC50 (Acinetobacter baumannii): 1.4 µM | Selectivity Index [6]: 92.7 | Selectivity Index [7]: 9.6 | LC50 (Leishmania pifanoi [8]): 16.3 µM | IC50 (Leishmania pifanoi [9]): 13.4 µM

CC[C@H](C)[C@H](NC(=O)[C@H](CCCCN)NC(=O)[C@H](CCCCN)NC(=O)[C@H](Cc1ccccc1)NC(=O)[C@H](CC(C)C)NC(=O)[C@H](CCCCN)NC(=O)[C@H](Cc1c[nH]c2ccccc12)NC(=O)[C@@H](N)CCCCN)C(=O)NCC(=O)N[C@@H](C)C(=O)N[C@H](C(=O)N[C@@H](CC(C)C)C(=O)N[C@@H](CCCC[N+](C)(C)C)C(=O)N[C@H](C(=O)N[C@@H](CC(C)C)C(N)=O)C(C)C)C(C)C.[Cl-] (H-KWKLFKKIGAVL[Lys(Me3)]VL-NH2)
Selectivity Index [1]: 74.9 | Selectivity Index [2]: 35.8 | IC50 (Leishmania donovani [3]): 3.5 µM | LC50 (Leishmania donovani [4]): 2.5 µM | MIC50 (Staphylococcus aureus): 4.4 µM | HC50 [5]: 157 µM | MIC50 (Acinetobacter baumannii): 2.1 µM | Selectivity Index [6]: 63 | Selectivity Index [7]: 13.5 | LC50 (Leishmania pifanoi [8]): 11.6 µM | IC50 (Leishmania pifanoi [9]): 10.1 µM

CC[C@H](C)[C@H](NC(=O)[C@H](CCCCN)NC(=O)[C@H](CCCC[N+](C)(C)C)NC(=O)[C@H](Cc1ccccc1)NC(=O)[C@H](CC(C)C)NC(=O)[C@H](CCCC[N+](C)(C)C)NC(=O)[C@H](Cc1c[nH]c2ccccc12)NC(=O)[C@@H](N)CCCCN)C(=O)NCC(=O)N[C@@H](C)C(=O)N[C@H](C(=O)N[C@@H](CC(C)C)C(=O)N[C@@H](CCCCN)C(=O)N[C@H](C(=O)N[C@@H](CC(C)C)C(N)=O)C(C)C)C(C)C.[Cl-].[Cl-] (H-KW[Lys(Me3)]LF[Lys(Me3)]KIGAVLKVL-NH2)
Selectivity Index [1]: 58.6 | Selectivity Index [2]: 18.9 | IC50 (Leishmania donovani [3]): 5.1 µM | LC50 (Leishmania donovani [4]): 6.7 µM | MIC50 (Staphylococcus aureus): 6.2 µM | HC50 [5]: 117 µM | MIC50 (Acinetobacter baumannii): 2 µM | Selectivity Index [6]: 17.4 | Selectivity Index [7]: 7.1 | LC50 (Leishmania pifanoi [8]): 16.5 µM | IC50 (Leishmania pifanoi [9]): 7.4 µM

CC[C@H](C)[C@H](NC(=O)[C@H](CCCC[N+](C)(C)C)NC(=O)[C@H](CCCC[N+](C)(C)C)NC(=O)[C@H](Cc1ccccc1)NC(=O)[C@H](CC(C)C)NC(=O)[C@H](CCCC[N+](C)(C)C)NC(=O)[C@H](Cc1c[nH]c2ccccc12)NC(=O)[C@@H](N)CCCC[N+](C)(C)C)C(=O)NCC(=O)N[C@@H](C)C(=O)N[C@H](C(=O)N[C@@H](CC(C)C)C(=O)N[C@@H](CCCC[N+](C)(C)C)C(=O)N[C@H](C(=O)N[C@@H](CC(C)C)C(N)=O)C(C)C)C(C)C (H-[Lys(Me3)]W[Lys(Me3)]LF[Lys(Me3)][Lys(Me3)]IGAVL[Lys(Me3)]VL-NH2)
IC50 (Leishmania donovani [3]): > 50 µM | LC50 (Leishmania donovani [4]): > 50 µM | MIC50 (Staphylococcus aureus): > 30 µM | HC50 [5]: > 200 µM | MIC50 (Acinetobacter baumannii): > 30 µM | LC50 (Leishmania pifanoi [8]): > 50 µM | IC50 (Leishmania pifanoi [9]): > 50 µM

CC[C@H](C)[C@H](NC(=O)[C@H](CCCCN)NC(=O)[C@H](CCCCN)NC(=O)[C@H](Cc1ccccc1)NC(=O)[C@H](CC(C)C)NC(=O)[C@H](CCCC[N+](C)(C)C)NC(=O)[C@H](Cc1c[nH]c2ccccc12)NC(=O)[C@@H](N)CCCCN)C(=O)NCC(=O)N[C@@H](C)C(=O)N[C@H](C(=O)N[C@@H](CC(C)C)C(=O)N[C@@H](CCCCN)C(=O)N[C@H](C(=O)N[C@@H](CC(C)C)C(N)=O)C(C)C)C(C)C.[Cl-] (H-KW[Lys(Me3)]LFKKIGAVLKVL-NH2)
Selectivity Index [1]: 50.3 | Selectivity Index [2]: 35.7 | IC50 (Leishmania donovani [3]): 3.3 µM | LC50 (Leishmania donovani [4]): 3.1 µM | MIC50 (Staphylococcus aureus): 2.4 µM | HC50 [5]: 85.6 µM | MIC50 (Acinetobacter baumannii): 1.7 µM | Selectivity Index [6]: 27.6 | Selectivity Index [7]: 10.4 | LC50 (Leishmania pifanoi [8]): 8.2 µM | IC50 (Leishmania pifanoi [9]): 9.4 µM

CC[C@H](C)[C@H](NC(=O)[C@H](CCCCN)NC(=O)[C@H](CCCCN)NC(=O)[C@H](Cc1ccccc1)NC(=O)[C@H](CC(C)C)NC(=O)[C@H](CCCCN)NC(=O)[C@H](Cc1c[nH]c2ccccc12)NC(=O)[C@@H](N)CCCC[N+](C)(C)C)C(=O)NCC(=O)N[C@@H](C)C(=O)N[C@H](C(=O)N[C@@H](CC(C)C)C(=O)N[C@@H](CCCCN)C(=O)N[C@H](C(=O)N[C@@H](CC(C)C)C(N)=O)C(C)C)C(C)C.[Cl-] (H-[Lys(Me3)]WKLFKKIGAVLKVL-NH2)
Selectivity Index [1]: 59.4 | Selectivity Index [2]: 22.7 | IC50 (Leishmania donovani [3]): 3.9 µM | LC50 (Leishmania donovani [4]): 2.8 µM | MIC50 (Staphylococcus aureus): 3.4 µM | HC50 [5]: 77.2 µM | MIC50 (Acinetobacter baumannii): 1.3 µM | Selectivity Index [6]: 27.6 | Selectivity Index [7]: 12 | LC50 (Leishmania pifanoi [8]): 6.4 µM | IC50 (Leishmania pifanoi [9]): 6 µM

H-KWKLFKKIGAVLKVL-NH2
Selectivity Index [1]: 36.5 | Selectivity Index [2]: 13.8 | IC50 (Leishmania donovani [3]): 1.8 µM | LC50 (Leishmania donovani [4]): 1.5 µM | MIC50 (Staphylococcus aureus): 2.9 µM | HC50 [5]: 40.2 µM | MIC50 (Acinetobacter baumannii): 1.1 µM | Selectivity Index [6]: 26.8 | Selectivity Index [7]: 8.9 | LC50 (Leishmania pifanoi [8]): 4.5 µM | IC50 (Leishmania pifanoi [9]): 4.3 µM

CC[C@H](C)[C@H](NC(=O)[C@H](CCCCN)NC(=O)[C@H](CCCCN)NC(=O)[C@H](Cc1ccccc1)NC(=O)[C@H](CC(C)C)NC(=O)[C@H](CCCC[N+](C)(C)C)NC(=O)[C@H](Cc1c[nH]c2ccccc12)NC(=O)[C@@H](N)CCCC[N+](C)(C)C)C(=O)NCC(=O)N[C@@H](C)C(=O)N[C@H](C(=O)N[C@@H](CC(C)C)C(=O)N[C@@H](CCCCN)C(=O)N[C@H](C(=O)N[C@@H](CC(C)C)C(N)=O)C(C)C)C(C)C.[Cl-].[Cl-] (H-[Lys(Me3)]W[Lys(Me3)]LFKKIGAVLKVL-NH2)
Selectivity Index [1]: 30 | Selectivity Index [2]: 13.1 | IC50 (Leishmania donovani [3]): 12.8 µM | LC50 (Leishmania donovani [4]): 15.5 µM | MIC50 (Staphylococcus aureus): 8 µM | HC50 [5]: 105 µM | MIC50 (Acinetobacter baumannii): 3.5 µM | Selectivity Index [6]: 6.7 | Selectivity Index [7]: 4.2 | LC50 (Leishmania pifanoi [8]): 24.8 µM | IC50 (Leishmania pifanoi [9]): 16.2 µM

CC[C@H](C)[C@H](NC(=O)[C@H](CCCC[N+](C)(C)C)NC(=O)[C@H](CCCCN)NC(=O)[C@H](Cc1ccccc1)NC(=O)[C@H](CC(C)C)NC(=O)[C@H](CCCCN)NC(=O)[C@H](Cc1c[nH]c2ccccc12)NC(=O)[C@@H](N)CCCCN)C(=O)NCC(=O)N[C@@H](C)C(=O)N[C@H](C(=O)N[C@@H](CC(C)C)C(=O)N[C@@H](CCCCN)C(=O)N[C@H](C(=O)N[C@@H](CC(C)C)C(N)=O)C(C)C)C(C)C.[Cl-] (H-KWKLFK[Lys(Me3)]IGAVLKVL-NH2)
Selectivity Index [1]: 86.3 | Selectivity Index [2]: 22.8 | IC50 (Leishmania donovani [3]): 3.7 µM | LC50 (Leishmania donovani [4]): 2.3 µM | MIC50 (Staphylococcus aureus): 7.2 µM | HC50 [5]: 164 µM | MIC50 (Acinetobacter baumannii): 1.9 µM | Selectivity Index [6]: 71.3 | Selectivity Index [7]: 13.5 | LC50 (Leishmania pifanoi [8]): 12.1 µM | IC50 (Leishmania pifanoi [9]): 11.4 µM
